Tests used:
[1] = molecular target: Serine/threonine-protein kinase DCLK1 (Homo sapiens) (UniProt O15075); assay: Inhibition of recombinant human DCAMKL1 at 200 nM using CREBtide as substrate measured after 60 mins by LANCE method relative to control
Outline: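 Single-concentration screen within an 85-kinase panel run by a contract lab, with each compound tested at 20 nM and 200 nM. Human recombinant enzymes were used. Activity was quantified as phosphorylation of a peptide substrate read by LANCE time-resolved detection, and inhibition was expressed relative to control, using the same format as the JAK assay.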

[2] = molecular target: Vascular endothelial growth factor receptor 3 (Homo sapiens) (UniProt P35916); assay: Inhibition of recombinant human FLT4 at 20 nM using Ulight-CAGAGAIETDKEYYTVKD as substrate measured after 90 mins by LANCE method relative to control
Chain of Vascular endothelial growth factor receptor 3 (Homo sapiens) (P35916 whole entry): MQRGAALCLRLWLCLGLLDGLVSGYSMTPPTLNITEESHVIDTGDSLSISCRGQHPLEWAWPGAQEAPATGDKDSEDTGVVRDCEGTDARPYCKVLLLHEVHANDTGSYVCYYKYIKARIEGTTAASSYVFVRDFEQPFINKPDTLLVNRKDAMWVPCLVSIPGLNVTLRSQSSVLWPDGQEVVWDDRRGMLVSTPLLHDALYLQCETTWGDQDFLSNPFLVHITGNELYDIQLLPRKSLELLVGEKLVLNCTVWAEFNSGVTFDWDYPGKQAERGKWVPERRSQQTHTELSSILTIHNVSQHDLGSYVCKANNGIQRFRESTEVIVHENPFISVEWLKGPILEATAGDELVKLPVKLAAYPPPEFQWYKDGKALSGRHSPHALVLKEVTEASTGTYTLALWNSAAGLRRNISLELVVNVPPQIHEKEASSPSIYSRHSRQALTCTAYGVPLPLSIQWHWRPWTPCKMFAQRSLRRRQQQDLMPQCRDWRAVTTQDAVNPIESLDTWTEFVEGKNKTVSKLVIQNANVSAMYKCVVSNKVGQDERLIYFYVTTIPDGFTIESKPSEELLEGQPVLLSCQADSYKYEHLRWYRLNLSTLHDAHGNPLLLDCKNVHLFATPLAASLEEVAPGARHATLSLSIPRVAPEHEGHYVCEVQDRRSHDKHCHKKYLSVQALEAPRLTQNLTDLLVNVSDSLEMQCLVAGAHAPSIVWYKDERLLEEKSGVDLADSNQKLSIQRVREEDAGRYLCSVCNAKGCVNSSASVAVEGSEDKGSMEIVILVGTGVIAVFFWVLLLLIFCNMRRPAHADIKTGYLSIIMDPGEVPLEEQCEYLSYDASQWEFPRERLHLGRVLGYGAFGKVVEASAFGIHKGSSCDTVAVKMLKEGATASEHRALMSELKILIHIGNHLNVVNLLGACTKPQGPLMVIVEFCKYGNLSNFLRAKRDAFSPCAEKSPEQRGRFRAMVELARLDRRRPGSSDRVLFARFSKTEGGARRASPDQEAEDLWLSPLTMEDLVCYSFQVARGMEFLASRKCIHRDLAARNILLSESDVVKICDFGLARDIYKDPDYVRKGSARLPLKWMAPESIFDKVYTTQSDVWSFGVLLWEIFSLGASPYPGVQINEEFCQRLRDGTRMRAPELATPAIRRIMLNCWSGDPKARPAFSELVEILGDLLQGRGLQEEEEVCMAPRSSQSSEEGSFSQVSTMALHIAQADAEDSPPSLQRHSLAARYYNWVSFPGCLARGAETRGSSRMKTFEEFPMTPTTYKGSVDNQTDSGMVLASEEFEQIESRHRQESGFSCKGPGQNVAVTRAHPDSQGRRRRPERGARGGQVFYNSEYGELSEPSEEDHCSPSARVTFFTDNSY
Outline: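 Part of an 85-kinase selectivity panel run by a contract lab. The test compound was screened at 20 nM and 200 nM against human recombinant kinases. Activity was quantified as phosphorylation of a ULight-labelled peptide substrate, read by LANCE detection. Percent inhibition was taken relative to control. The method is the same one used for JAKs.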

Chain of Serine/threonine-protein kinase DCLK1 (Homo sapiens) (O15075 whole entry): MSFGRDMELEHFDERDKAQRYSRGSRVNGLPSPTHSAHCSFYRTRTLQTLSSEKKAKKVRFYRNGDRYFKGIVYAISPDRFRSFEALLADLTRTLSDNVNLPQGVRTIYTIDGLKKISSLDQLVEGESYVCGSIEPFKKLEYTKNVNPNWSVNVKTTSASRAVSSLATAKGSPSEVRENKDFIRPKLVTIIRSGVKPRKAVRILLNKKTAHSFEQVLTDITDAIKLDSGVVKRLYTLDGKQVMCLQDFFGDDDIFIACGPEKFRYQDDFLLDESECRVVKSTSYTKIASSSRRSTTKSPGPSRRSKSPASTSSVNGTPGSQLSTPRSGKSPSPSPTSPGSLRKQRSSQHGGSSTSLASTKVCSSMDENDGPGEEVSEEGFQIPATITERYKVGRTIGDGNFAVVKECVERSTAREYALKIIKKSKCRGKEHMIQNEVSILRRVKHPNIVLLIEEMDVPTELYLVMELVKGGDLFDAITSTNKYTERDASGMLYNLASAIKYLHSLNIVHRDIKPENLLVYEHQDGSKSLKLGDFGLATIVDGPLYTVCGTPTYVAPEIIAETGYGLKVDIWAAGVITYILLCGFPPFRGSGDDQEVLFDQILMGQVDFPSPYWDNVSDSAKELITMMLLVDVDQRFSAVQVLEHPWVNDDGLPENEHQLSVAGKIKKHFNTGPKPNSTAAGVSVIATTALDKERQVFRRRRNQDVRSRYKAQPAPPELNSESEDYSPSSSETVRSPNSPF

inhibition [1]: 9%
inhibition [2]: 38%
SMILES: O=C(CCCCCn1cc(Nc2ncc(Cl)c(Nc3ccc(Cl)cc3)n2)cn1)NO
